Read-outs that look alike come from different tables or passages of the source.

Data on three compounds can be found in paper PMC8848307 (Journal of medicinal chemistry, 2019).

One series deals with SU-DHL-1 cell line. Put plainly: Cell growth assay. Format: cell-based. The note with it: SU-DHL-1, up to 10 μM.
Series [1] addresses T1, STAT3 protein (Homo sapiens, UniProt P40763). The experiment in a line: Western blotting of STAT3 degradation in SU-DHL-1 cells. Format: cell-based. The note with it: SU-DHL-1, concentrations up to 10 μM. (In general: Immunoblotting shows a protein as a band on a membrane.)
The target of series [2] is T1, STAT3 protein. Put plainly: Western blotting of STAT3 degradation in Molm-16 cells. The format is cell-based.
In series [3] the test system is STAT1, STAT2, STAT4, STAT5A/B, and STAT6 proteins. The experiment in a line: Western blotting analysis of other STAT proteins in Molm-16 and SU-DHL-1 cells. The format is cell-based. The note with it: for effect on the levels of any STAT protein: 10 μM, Molm-16 4 h, SU-DHL-1 18 h. A digest of the protocol: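 Molm-16 cells were treated for 4 h and SU-DHL-1 cells for 18 h, with test compound at 0.01–10 μM and control compounds at 10 μM. Cells were lysed and run on SDS–PAGE, then transferred to PVDF and blocked 1 h in 5% blocker in TBST. Blots were probed with primary then secondary antibodies against STAT family members and developed by chemiluminescence.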

Series [4] concerns Molm-16 xenograft tumor. The note with it: 100 mg/kg weekly dosing; cited from earlier work.
Series [5] deals with Molm-16 xenograft tumor. The experiment in a line: Antitumor efficacy in the Molm-16 xenograft model. Format: in vivo, SCID mice. A digest of the protocol: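 Molm-16 cells (3 × 10^6) injected subcutaneously in 5 mg/mL Matrigel into CB.17 SCID mice. At an average tumor volume of 150 mm3, mice were randomized and dosed intravenously at 25 or 50 mg/kg three times weekly, or at 50 mg/kg once weekly, for 3 weeks. Vehicle was 10% PEG400 + 90% PBS. Tumors and body weight were measured 2–3 times weekly, with volume = (length × width2)/2.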

Series [6] has as its target T1, STAT3 protein. Put plainly: Pharmacodynamics in Molm-16 xenograft tumor tissue. The format is in vivo, SCID mice. A digest of the protocol:
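Molm-16 subcutaneous xenografts were grown in CB.17 SCID mice (3 × 10^6 cells in 5 mg/mL Matrigel). Mice received a single intravenous dose of test compound or vehicle (10% PEG400 + 90% PBS). Animals were euthanized at set time points, including 1 h and 72 h. Tumor lysates were immunoblotted for total STAT3 and pSTAT3Y705.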

Another series relates to other STAT proteins. The note with it: cited from earlier work.
Series [7] concerns the target STAT3 protein (Mus musculus, UniProt P42227). The experiment in a line: Pharmacodynamics in native mouse spleen tissue. Format: in vivo. The note with it: single intravenous dose, 25 mg/kg, CD-1 mice. Put shortly:
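Female CD-1 mice received a single intravenous dose of test compound or vehicle (10% PEG400 + 90% PBS). Mice were euthanized at set time points and spleens harvested. Native spleen lysates were immunoblotted for STAT3.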

For another series, the system named is Molm-16 cell line. The experiment in a line: Cell growth assay. Format: cell-based. The note with it: Molm-16, ratio of IC50.
The mark [8] stands for this setting: 25 or 50 mg/kg three times per week.

T1 sequence (P40763 whole entry): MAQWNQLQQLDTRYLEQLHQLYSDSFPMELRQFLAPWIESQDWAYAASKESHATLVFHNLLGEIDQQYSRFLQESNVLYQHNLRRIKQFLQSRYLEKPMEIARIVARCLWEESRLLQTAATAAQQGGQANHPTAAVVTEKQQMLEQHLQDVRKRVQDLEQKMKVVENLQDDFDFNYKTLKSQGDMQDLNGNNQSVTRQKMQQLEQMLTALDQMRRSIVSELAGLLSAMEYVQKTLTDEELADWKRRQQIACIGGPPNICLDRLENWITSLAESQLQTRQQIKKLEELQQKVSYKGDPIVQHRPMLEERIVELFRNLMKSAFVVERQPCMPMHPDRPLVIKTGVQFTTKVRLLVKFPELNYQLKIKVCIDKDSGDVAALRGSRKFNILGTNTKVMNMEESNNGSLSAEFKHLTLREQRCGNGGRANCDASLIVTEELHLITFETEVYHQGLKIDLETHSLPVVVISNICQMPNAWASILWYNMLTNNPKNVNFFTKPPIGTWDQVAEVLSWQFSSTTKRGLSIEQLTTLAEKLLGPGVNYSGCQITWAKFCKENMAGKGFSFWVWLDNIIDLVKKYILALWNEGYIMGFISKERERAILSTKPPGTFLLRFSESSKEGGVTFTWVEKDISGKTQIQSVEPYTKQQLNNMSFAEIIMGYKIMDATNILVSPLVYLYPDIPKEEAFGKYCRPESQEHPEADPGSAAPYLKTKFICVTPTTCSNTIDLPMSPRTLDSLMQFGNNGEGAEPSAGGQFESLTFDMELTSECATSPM
Sequence of STAT3 protein (Mus musculus, UniProt P42227) (P42227 whole entry): as the sequence (P40763 whole entry) above, with E760D counted along it

Turning to `CC(=O)N1CC[C@H]2CC[C@@H](C(=O)N[C@@H](CCC(N)=O)C(=O)NC(c3ccccc3)c3ccccc3)N2C(=O)[C@@H](NC(=O)c2cc3cc(C(F)(F)P(=O)(O)O)ccc3[nH]2)C1` [SI-109, ((2-(((5S,8S,10aR)-3-Acetyl-8-(((S)-5-amino-1-(benzhydrylamino)-1,5-dioxopentan-2-yl)carbamoyl)-6-oxodecahydropyrrolo[1,2-a][1,5]diazocin-5-yl)carbamoyl)-1H-indol-5-yl)difluoromethyl)phosphonic Acid], in the series with SU-DHL-1 cell line, the “effect on cell viability” value is on record as “no effect”. The “effect on the levels of STAT3 and pSTAT3^Y705” value on STAT3 protein [1] is given as “no effect”. Moreover, on STAT3 protein [2] (Molm-16, 4 h, concentrations up to 1 μM), the “effect on the level of total STAT3 protein” value is reported as “no effect”. Besides, the “effect on the level of pSTAT3^Y705 protein” value at STAT3 protein [2] (Molm-16, 4 h, up to / at 1 μM) is recorded as “only modestly decreases”. In addition, in [3], the “effect on the levels of any STAT protein” value is “no effect”.
Take `NC(=O)CC[C@H](NC(=O)[C@@H]1CC[C@@H]2CCN(C(=O)CCCCCC#Cc3cccc4c3CN(C3CCC(=O)NC3=O)C4=O)C[C@H](NC(=O)c3cc4cc(C(F)(F)P(=O)(O)O)ccc4[nH]3)C(=O)N21)C(=O)NC(c1ccccc1)c1ccccc1` (stereo partly drawn) [SD-36, ((2-(((5S,8S,10aR)-8-(((S)-5-Amino-1-(benzhydrylamino)-1,5-dioxopentan-2-yl)carbamoyl)-3-(8-(2-(2,6-dioxopiperidin-3-yl)-1-oxoisoindolin-4-yl)oct-7-ynoyl)-6-oxodecahydropyrrolo-[1,2-a][1,5]diazocin-5-yl)carbamoyl)-1H-indol-5-yl)-difluoromethyl)phosphonic Acid]: the tumor response entry in the series with Molm-16 xenograft tumor [4] is given as “complete tumor regression”. Also, in the series on Molm-16 xenograft tumor [5] (50 mg/kg once weekly for 3 weeks), the tumor response result is listed as “very effective in inhibition of tumor growth”. In the series with Molm-16 xenograft tumor [5] (setting [8]), the “duration of dosing after which complete tumor regression was achieved” value is 2 weeks and the “persistence of complete tumor regression after termination of the treatment” value is reported as “more than 2 weeks”. For the same compound, the tumor response entry with Molm-16 xenograft tumor [5] (25 or 50 mg/kg three times per week for 3 weeks intravenously) is on record as “complete tumor regression”. In addition, the “weight loss or other signs of toxicity” value in the series on Molm-16 xenograft tumor [5] (efficacy experiment, Molm-16 xenograft mice) is recorded as “no weight loss or other signs of toxicity”. Besides, the “concentration very effective in reducing the level of STAT3 protein” value at STAT3 protein [2] (Western blot, Molm-16 and SU-DHL-1 cells) is no less than 0.1 µM. Also, the “persistence of STAT3 elimination in tumor tissue” value at STAT3 protein [6] (single dose) was greater than 3 days. Moreover, the “reduction of total STAT3 and pSTAT3^Y705 proteins in xenograft tumor tissue” value at STAT3 protein [6] (single dose 50 mg/kg, after 1 h) was greater than 95%. The “selectivity for degradation of STAT3 over other STAT members” value in series [3] (Molm-16 and SU-DHL-1 cell lines) is greater than 100 fold. For the same compound, the “effect on STAT1, STAT2, STAT4, STAT5A/B, and STAT6 proteins” value in series [3] (Molm-16 and SU-DHL-1 cell lines, up to 10 μM) is reported as “little or no effect”. The “affinity to other STAT proteins tested” value in the series on other STAT proteins is recorded as “much weaker affinity”. Besides, at STAT3 protein [7], the “persistence of STAT3 reduction in spleen” value is reported as “more than 48 h” and the “reducing STAT3 protein in native mouse spleen tissue” value was “very effective”.
Take `CN1C(=O)CCC(N2Cc3c(C#CCCCCCC(=O)N4CC[C@H]5CC[C@@H](C(=O)N[C@@H](CCC(N)=O)C(=O)NC(c6ccccc6)c6ccccc6)N5C(=O)[C@@H](NC(=O)c5cc6cc(C(F)(F)P(=O)(O)O)ccc6[nH]5)C4)cccc3C2=O)C1=O` (stereo partly drawn) [SD-36Me, ((2-(((5S,8S,10aR)-8-(((S)-5-Amino-1-(benzhydrylamino)-1,5-dioxopentan-2-yl)carbamoyl)-3-(8-(2-(1-methyl-2,6-dioxopi-peridin-3-yl)-1-oxoisoindolin-4-yl)oct-7-ynoyl)-6-oxodecahydropyrrolo[1,2-a][1,5]diazocin-5-yl)carbamoyl)-1H-indol-5-yl)difluoromethyl)phosphonic Acid]: the “times less potent than SD-36 in cell growth inhibition” value with Molm-16 cell line is recorded as 400 times. The “effect on cell viability” value in the series with SU-DHL-1 cell line is on record as “no effect”. Further, the “effect on the levels of STAT3 and pSTAT3^Y705” value at STAT3 protein [1] was “no effect”. The “degradation of total STAT3 and pSTAT3^Y705 proteins” value at STAT3 protein [2] (Molm-16, concentrations up to 10 μM) was “completely ineffective”. The “effect on the levels of any STAT protein” value in [3] was “no effect”.
